The test system of test [1] is Actinomyces viscosus. Put plainly: Antibacterial activity against Actinomyces viscosus after 18 to 24 hrs. In kind it is functional. In outline:
(§1)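 Exponential-phase overnight culture in the organism's growth medium, adjusted to 4.5 × 10⁵ CFU/ml and added to serial compound dilutions in 96-well plates; 37°C for 18 to 24 h in a humidified container. MIC = lowest concentration preventing visible turbidity. Triplicate.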

Test [2] has as its system Porphyromonas gingivalis. Put plainly: Antibacterial activity against Porphyromonas gingivalis ATCC 53978 after 18 to 24 hrs. The class given is functional. In outline: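 P. gingivalis maintained in cooked meat medium with glucose, hemin and vitamin K at 37°C, anaerobic. MIC run in both cooked meat medium and TSB: 4.5 × 10⁵ CFU/ml with serial dilutions, 18 to 24 h, lowest concentration without visible turbidity. Triplicate.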

The test system of another test is Nakaseomyces glabratus. In words: Antifungal activity against Candida glabrata ATCC 90030 after 24 hrs by broth microdilution assay. In kind it is functional. The settings on record: ATCC 90030, 24 h. A digest of the protocol:
(§2)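 CLSI M27-A2 broth microdilution. Colonies from 24-h YPD agar culture suspended in 0.85% saline, set to 0.5 McFarland (OD 530 nm). Final inoculum 0.5–2.5 × 10³ CFU/ml in RPMI 1640 + 0.165 M MOPS pH 7.0. DMSO stock diluted to final 0.016–16 μg/ml. 35°C, visual read at 24 h against the drug-free well. Duplicate.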
(In general: Broth dilution looks for growth in wells or tubes with falling amounts of substance.)

The subject of the next test is Candida parapsilosis. Put plainly: Antifungal activity against Candida parapsilosis ATCC 22019 after 24 hrs by broth microdilution assay. In kind it is functional. The settings on record: Lodderomyces parapsilosis, ATCC 22019, 24 h. In outline:
as §2

The subject of test [3] is Streptococcus mutans. Put plainly: Antibacterial activity against Streptococcus mutans isolate N32 after 18 to 24 hrs. The class given is functional. In outline:
as §1

The test system of test [4] is Streptococcus mutans. In words: Antibacterial activity against Streptococcus mutans ATCC 33402 assessed as inhibition of biofilm formation at >1 ug/ml in presence of 1% sucrose by crystal violet staining. The class given is functional, organism-based.
Test [5] concerns Streptococcus mutans. In words: Antibacterial activity against Streptococcus mutans ATCC 33402 biofilms assessed as bacterial dead cells at 50 ug/ml after 24 hrs by fluorescence confocal microscopy. In kind it is functional, organism-based. In outline:
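2-day sucrose biofilms treated 24 h with 0 or 50 μg/ml, washed three times with PBS, stained 15 min in the dark with LIVE/DEAD dye diluted 1:1,000, washed once. Imaged by confocal laser scanning microscopy at 488 and 543 nm, side and top views.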

For test [6], the system named is Staphylococcus aureus. Put plainly: Antibacterial activity against Staphylococcus aureus ATCC 27660 after 18 to 24 hrs. The class given is functional. A digest of the protocol:
as §1

The subject of test [7] is Candida albicans. In words: Antifungal activity against Candida albicans M70 after 24 hrs by broth microdilution assay. The class given is functional. The note with it: M70, 24 h. A digest of the protocol:
as §2

Test [8] deals with Streptococcus mutans. Put plainly: Antibacterial activity against Streptococcus mutans ATCC 33402 in presence of 50% human saliva. The class given is functional.
Test [9] has as its system Streptococcus mutans. Put plainly: Antibacterial activity against Streptococcus mutans ATCC 33402 after 24 to 48 hrs. In kind it is functional. In outline:
(§3)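 MBC: wells at the MIC plus one dilution above and below plated on agar; after 24 to 48 h growth, MBC = lowest concentration giving no visible growth on the agar surface.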

For another test, the system named is Pichia kudriavzevii. Put plainly: Antifungal activity against Candida krusei ATCC 6258 after 24 hrs by broth microdilution assay. In kind it is functional. The settings on record: ATCC 6258, 24 h. A digest of the protocol:
as §2

Test [10] has as its system Streptococcus mutans. Put plainly: Antibacterial activity against Streptococcus mutans ATCC 33402 in presence of 30 nM single stranded DNA. The class given is functional, organism-based.
For test [11], the system named is Candida albicans. In words: Antifungal activity against Candida albicans 44 after 24 hrs by broth microdilution assay. In kind it is functional. The settings on record: Candida albicans, 44, 24 h. In outline:
as §2

The subject of test [12] is Staphylococcus aureus. In words: Antibacterial activity against Staphylococcus aureus ATCC 27660 after 24 to 48 hrs. The class given is functional. In outline: as §3
Test [13] deals with Streptococcus mutans. Put plainly: Antibacterial activity against Streptococcus mutans ATCC 33402 biofilms assessed as log reduction of viable bacteria at 50 ug/ml. In kind it is functional. In outline: (§4)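 1 × 10⁵ CFU grown 2 days in BHI + 1% sucrose, then compound added for 24 h. Biofilms washed with PBS, disrupted by sonication (30 s) in 2 ml PBS, serially diluted and plated on mitis agar for viable counts.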

The test system of test [14] is Streptococcus mutans. Put plainly: Antibacterial activity against Streptococcus mutans ATCC 33402 in presence of 25% human saliva. The class given is functional.
The test system of test [15] is Aggregatibacter actinomycetemcomitans. Put plainly: Antibacterial activity against Actinobacillus actinomycetemcommitans CU1000 after 24 to 48 hrs. The class given is functional. A digest of the protocol: as §3
For test [16] the test system is unchanged. In words: Antibacterial activity against Actinobacillus actinomycetemcommitans CU1000 after 18 to 24 hrs. The class given is functional. In outline: as §1
The test system of test [17] is Streptococcus mutans. Put plainly: Antibacterial activity against Streptococcus mutans ATCC 33402 biofilms assessed as inhibition of adherent biomass growth at >2.5 ug/ml in presence of 1% sucrose by crystal violet staining. The class given is functional, organism-based. In outline: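 1 × 10⁵ CFU seeded in 96-well plates in BHI + 1% sucrose to form a biofilm, then exposed to increasing concentrations. After PBS washes to remove planktonic cells, methanol fixation and crystal violet staining, absorbance read at 595 nm. Reported as change from day-2 cultures before compound addition. Triplicate; SD.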

In test [18] the test system is Streptococcus mutans. In words: Antibacterial activity against Streptococcus mutans ATCC 33402 assessed as log cell killing at MIC after 1 hr by time kill study. In kind it is functional, organism-based.
Test [19] has as its system Streptococcus mutans. Put plainly: Antibacterial activity against Streptococcus mutans isolate N32 after 24 to 48 hrs. The class given is functional. In outline: as §3
For test [20], the system named is Nucleic Acid. Put plainly: Binding affinity to double stranded DNA retardation of oligonucleotide movement by agarose gel electrophoresis. The class given is nucleic-acid assay.
The test system of test [21] is Streptococcus mutans. Put plainly: Antibacterial activity against Streptococcus mutans ATCC 33402 in presence of 10% human saliva. The class given is functional.
The subject of test [22] is Streptococcus mutans. Put plainly: Antibacterial activity against Streptococcus mutans isolate N43 after 18 to 24 hrs. In kind it is functional. In outline: as §1
The test system of another test is Candida dubliniensis. In words: Antifungal activity against Candida dubliniensis NCPF3949 after 24 hrs by broth microdilution assay. The class given is functional. The note with it: NCPF3949, 24 h. In outline:
as §2

In test [23] the test system is Porphyromonas gingivalis. Put plainly: Antibacterial activity against Porphyromonas gingivalis ATCC 53978 after 24 to 48 hrs. In kind it is functional. In outline: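 P. gingivalis MBC, anaerobic, from MIC plates run in cooked meat medium and TSB: the MIC well and one dilution above and below plated; lowest concentration with no visible agar growth after 24 to 48 h.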

The test system of test [24] is Actinomyces viscosus. In words: Antibacterial activity against Actinomyces viscosus after 24 to 48 hrs. The class given is functional. In outline: as §3
The subject of test [25] is RAW264.7. In words: Inhibition of Pseudomonas aeruginosa LPS-induced TNFalpha production in mouse RAW264.7 cells at 9.5 nM after 6 hrs by ELISA. In kind it is functional, cell-based. A digest of the protocol: (§5)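 RAW 264.7 macrophages plated overnight at 1 × 10⁶ cells/well, then stimulated with 100 ng/ml LPS together with test agent for 6 h at 37°C. TNF-α in the medium measured by mouse TNF-α ELISA. Triplicate; SE; t test.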

For test [26], the system named is Nucleic Acid. Put plainly: Binding affinity to single stranded GC-rich oligonucleotide assessed as retardation of oligonucleotide movement by agarose gel electrophoresis. In kind it is nucleic-acid assay.
The subject of test [27] is Nucleic Acid. In words: Binding affinity to single stranded AT-rich oligonucleotide assessed as retardation of oligonucleotide movement by agarose gel electrophoresis. In kind it is nucleic-acid assay.
Another test has as its system Candida tropicalis. Put plainly: Antifungal activity against Candida tropicalis ATCC 750 after 24 hrs by broth microdilution assay. The class given is functional. The note with it: ATCC 750, 24 h. A digest of the protocol:
as §2

The test system of test [28] is Streptococcus mutans. Put plainly: Antibacterial activity against Streptococcus mutans ATCC 33402 assessed as log cell killing at 10 times MIC within 1 minute by time kill study. In kind it is functional.
In test [29] the test system is Candida albicans. Put plainly: Antifungal activity against Candida albicans ATCC 90028 after 24 hrs by broth microdilution assay. The class given is functional. The settings on record: ATCC 90028, 24 h. In outline: as §2
The test system of test [30] is Streptococcus mutans. In words: Antibacterial activity against Streptococcus mutans isolate N43 after 24 to 48 hrs. The class given is functional. In outline:
as §3

Test [31] relates to Streptococcus mutans. Put plainly: Antibacterial activity against Streptococcus mutans ATCC 33402 after 18 to 24 hrs. The class given is functional. In outline:
as §1

Test [32] has as its system Streptococcus mutans. In words: Antibacterial activity against Streptococcus mutans ATCC 33402 biofilms assessed as log reduction of viable bacteria at 500 ug/ml. The class given is functional, organism-based. A digest of the protocol: as §4
In test [33] the test system is RAW264.7. Put plainly: Inhibition of Pseudomonas aeruginosa LPS-induced TNFalpha production in mouse RAW264.7 cells at 7 nM after 6 hrs by ELISA. The class given is functional, cell-based. In outline:
as §5

≈ marks a conversion by molar mass, not a printed value. Calls of active or inactive are those of the source. The calls are words filed in the database; no cut-off is given here.

The term MFC denotes the lowest tested concentration that kills the fungus rather than only halting it.

For `NCCc1cc(Br)cc(C#Cc2cccc(C#Cc3cc(Br)cc(CCN)c3)c2)c1`, the MIC was found to be 0.8 µg/mL (≈ 1.53 µM) in the test on Actinomyces viscosus [1]; 2.5 µg/mL (≈ 4.79 µM) against Porphyromonas gingivalis [2]; 1 µg/mL (≈ 1.91 µM) in the test on Nakaseomyces glabratus; 1 µg/mL (≈ 1.91 µM) in the test on Candida parapsilosis; 0.5 µg/mL (≈ 0.957 µM) in the test on Streptococcus mutans [3]; 0.25 µg/mL (≈ 0.479 µM) in the test with Staphylococcus aureus [6]. The MIC stood at 0.5 µg/mL (≈ 0.957 µM) against Candida albicans [7]; 0.5 µg/mL in the test on Streptococcus mutans [8]; 1 µg/mL (≈ 1.91 µM) in the test with Pichia kudriavzevii; 0.5 µg/mL (≈ 0.957 µM) against Candida albicans [11]; 1 µg/mL in the test on Streptococcus mutans [14]; 0.4 µg/mL (≈ 0.766 µM) in test [16]. The MIC is 1 µg/mL in the test on Streptococcus mutans [21]; 0.5 µg/mL (≈ 0.957 µM) in the test with Streptococcus mutans [22]; 1 µg/mL (≈ 1.91 µM) in the test with Candida dubliniensis; 1 µg/mL (≈ 1.91 µM) with Candida tropicalis; 1 µg/mL (≈ 1.91 µM) in the test on Candida albicans [29]; 0.5 µg/mL (≈ 0.957 µM) against Streptococcus mutans [31]. For the same compound, the minimum fungicidal concentration (MFC) is 2 µg/mL (≈ 3.83 µM) against Nakaseomyces glabratus; 2 µg/mL (≈ 3.83 µM) against Candida parapsilosis; 1 µg/mL (≈ 1.91 µM) against Candida albicans [7]; 2 µg/mL (≈ 3.83 µM) with Pichia kudriavzevii; 1 µg/mL (≈ 1.91 µM) against Candida albicans [11]; 2 µg/mL (≈ 3.83 µM) against Candida dubliniensis. The minimum fungicidal concentration (MFC) against Candida tropicalis and against Candida albicans [29] was 2 µg/mL (≈ 3.83 µM) in each case. Also, the result with Streptococcus mutans [4], in the test with Streptococcus mutans [5], in the test on Streptococcus mutans [10], with Streptococcus mutans [17], with Streptococcus mutans [18] and with Nucleic Acid [20] was Active. Also, the outcome in the test on RAW264.7 [25], in the test with Nucleic Acid [26] and in the test on Nucleic Acid [27] was Active. The MBC with Streptococcus mutans [9] stood at 1.25 µg/mL (≈ 2.39 µM); against Staphylococcus aureus [12] it was 0.8 µg/mL (≈ 1.53 µM); in test [15] it was 1.5 µg/mL (≈ 2.87 µM); against Streptococcus mutans [19], 1.25 µg/mL (≈ 2.39 µM); with Porphyromonas gingivalis [23], 2.5 µg/mL (≈ 4.79 µM); against Actinomyces viscosus [24], 1.5 µg/mL (≈ 2.87 µM). Besides, the MBC against Streptococcus mutans [30] was 1.25 µg/mL (≈ 2.39 µM). The Activity with Streptococcus mutans [13] is given as 3; in the test with Streptococcus mutans [28], over 2.
Turning to `CN(C)[C@@H]1C(O)=C(C(N)=O)C(=O)[C@@]2(O)C(O)=C3C(=O)c4c(O)cccc4[C@@](C)(O)[C@H]3C[C@@H]12`, the outcome with Streptococcus mutans [32] was Active.
For the compound POLYMYXIN B, the outcome in the test on RAW264.7 [33] was Active.
